The results in this text go back to ChEMBL document CHEMBL3091448, “Identification of potent and selective cathepsin S inhibitors containing different central cyclic scaffolds” (J Med Chem, 2013).

Data set [1] concerns Mus musculus. In words: Reduction of ovalbumin-induced IL-2 production in po dosed DO10.11 transgenic BALB/c mouse administered 30 mins before ovalbumin challenge measured after 4 hrs by luminex single-bead analysis. The format is functional. The method, boiled down:
(§1)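 DO10.11 BALB/c mice carrying a transgenic ovalbumin-peptide TCR were dosed orally with compound, then challenged iv with 1.0 mg low-endotoxin ovalbumin. Plasma IL-2 was measured at 4 h by Luminex bead assay using two anti-IL-2 antibodies. Groups had n = 8, and reduction was expressed versus the ovalbumin challenge group (ANOVA with Dunnett test).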

For data set [2], the system named is Mus musculus. The data set can be described thus: Dose normalized AUC in C57Bl/6 mouse at 9 mg/kg, po. It is filed as ADME, organism-based. Details: dose 9 mg/kg, route oral. The settings on record: in vivo. In outline:
(§2)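 Male C57Bl/6 mice, 8 weeks old, 24−29 g. Dosing was by oral gavage at 9 mg/kg as an aqueous microsuspension in gelatin/NaCl (7.5%/0.62%), or by iv bolus at 2 mg/kg in aqueous NaCl/30% 1-methyl-2-pyrrolidone. Terminal blood (n = 2 per time point) was collected into EDTA tubes and spun at 4 °C to obtain plasma. Plasma levels were measured by LC−MS/MS after acetonitrile precipitation. Values are the mean of two experiments.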

A short description of data set [3]: Oral bioavailability in C57Bl/6 mouse at 9 mg/kg. It is filed as ADME, organism-based. As to conditions: in vivo. In outline:
as §2

Data set [4] can be described thus: Metabolic stability in NMRI mouse plasma assessed as compound remaining at 1000 ng/mL after 4 hrs. The format is ADME, cell-free. As to conditions: read-out: Stability. In outline: (§3)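 Heparinized pooled NMRI mouse plasma was spiked with compound at 1000 ng/mL and incubated at 37 °C in an orbital shaker. Aliquots (n = 3 per time point) were taken at 2 min, 1 h and 4 h and analysed by LC−MS/MS.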

The nature of data set [5]: Half life in C57Bl/6 mouse at 2 mg/kg, iv. The format is ADME, organism-based. On the set-up: dose 2 mg/kg, route intravenous. As to conditions: in vivo. In outline: as §2
Data set [6] in a line: Volume of distribution at steady state in C57Bl/6 mouse at 2 mg/kg, iv and 9 mg/kg, po. As to conditions: in vivo, read-out: Vdss. The format is ADME, organism-based. In outline: as §2
Another data set deals with T1, Cathepsin K (Homo sapiens, UniProt P43235).
T1 sequence (P43235 whole entry): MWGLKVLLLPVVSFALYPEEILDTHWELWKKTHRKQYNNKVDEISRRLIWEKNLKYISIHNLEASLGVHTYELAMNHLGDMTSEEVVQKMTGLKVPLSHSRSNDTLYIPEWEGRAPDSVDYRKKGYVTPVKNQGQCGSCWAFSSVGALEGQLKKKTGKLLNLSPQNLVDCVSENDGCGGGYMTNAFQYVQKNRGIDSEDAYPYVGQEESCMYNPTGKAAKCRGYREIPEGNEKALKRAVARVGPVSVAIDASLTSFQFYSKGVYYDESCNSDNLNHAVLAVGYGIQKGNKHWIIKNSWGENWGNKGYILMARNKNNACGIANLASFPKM
The data set can be described thus: Inhibition of human cathepsin-K using Z-Leu-Arg-AMC as substrate up to 20 mins by fluorescence assay. In outline:
(§4)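 Fluorogenic quenched-peptide cleavage assay. Enzymes at 1 nM in 100 mM potassium phosphate pH 6.5, 5 mM EDTA-Na, 0.001% Triton X-100 and 5 mM DTT. Enzyme was added to the compound dilutions, then 20 μM substrate started the reaction: Z-Val-Val-Arg-AMC, or Z-Leu-Arg-AMC for CatK. Fluorescence (ex 360/em 465 nm) was read over 20 min. IC50 is the mean of ≥2 independent experiments.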

A short description of data set [7]: Half life in C57Bl/6 mouse at 9 mg/kg, po. The format is ADME, organism-based. Details: dose 9 mg/kg, route oral. The settings on record: in vivo. In outline:
as §2

Data set [8] is described as follows: Clearance in C57Bl/6 mouse at 2 mg/kg, iv and 9 mg/kg, po. The format is ADME, organism-based. The settings on record: in vivo. In outline: as §2
For another data set, the system named is Plasma. The data set can be described thus: Metabolic stability in human plasma assessed as compound remaining at 1000 ng/mL after 5 hrs. It is filed as ADME, cell-free.
Data set [9] concerns Mus musculus. The data set can be described thus: Dose normalized AUC in C57Bl/6 mouse at 2 mg/kg, iv. It is filed as ADME, organism-based. Details: dose 2 mg/kg, route intravenous. The settings on record: in vivo. In outline:
as §2

The target of the next data set is Cathepsin B (Homo sapiens, UniProt P07858). The data set can be described thus: Inhibition of human cathepsin-B using Z-Val-Val-Arg-AMC as substrate up to 20 mins by fluorescence assay. The method, boiled down:
as §4

The target of data set [10] is Cathepsin S (Mus musculus, UniProt O70370). In words: Inhibition of mouse cathepsin-S using Z-Val-Val-Arg-AMC as substrate up to 20 mins by fluorescence assay. In outline: as §4
Sequence of Cathepsin S (Mus musculus, UniProt O70370) (O70370 whole entry): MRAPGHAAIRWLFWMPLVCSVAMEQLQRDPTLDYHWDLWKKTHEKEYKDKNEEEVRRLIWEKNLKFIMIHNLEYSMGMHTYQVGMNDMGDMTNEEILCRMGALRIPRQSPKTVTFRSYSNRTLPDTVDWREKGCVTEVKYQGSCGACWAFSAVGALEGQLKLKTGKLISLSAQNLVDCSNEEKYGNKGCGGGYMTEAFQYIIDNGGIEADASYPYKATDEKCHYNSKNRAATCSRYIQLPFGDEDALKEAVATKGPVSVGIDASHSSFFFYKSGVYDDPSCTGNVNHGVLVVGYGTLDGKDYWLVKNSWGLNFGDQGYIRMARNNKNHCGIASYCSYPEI
For data set [11], the target named is Cathepsin S (Homo sapiens, UniProt P25774). In words: Inhibition of human cathepsin-S using Z-Val-Val-Arg-AMC as substrate up to 20 mins by fluorescence assay. In outline: as §4
Sequence of Cathepsin S (Homo sapiens, UniProt P25774) (P25774 whole entry): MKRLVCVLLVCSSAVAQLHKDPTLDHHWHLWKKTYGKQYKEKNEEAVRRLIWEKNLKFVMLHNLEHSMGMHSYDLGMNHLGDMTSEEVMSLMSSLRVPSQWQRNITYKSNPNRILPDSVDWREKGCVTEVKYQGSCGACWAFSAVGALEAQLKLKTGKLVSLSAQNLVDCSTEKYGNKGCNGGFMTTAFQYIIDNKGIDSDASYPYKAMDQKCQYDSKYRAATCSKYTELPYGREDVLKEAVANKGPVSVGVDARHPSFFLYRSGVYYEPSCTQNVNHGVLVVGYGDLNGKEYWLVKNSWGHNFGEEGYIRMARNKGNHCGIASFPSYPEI
The subject of the next data set is A20. In words: Inhibition of ovalbumin-induced antigen presentation in mouse A20 cells treated 1 hr before ovalbumin addition incubated for 16 hrs followed by co-cultured with DO10.10 T-cell hybridoma cells for 24 hrs assessed as IL-2 production by luminex single-bead analysis. The format is functional, cell-based. The method, boiled down:
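A20 cells were seeded at 3 × 10⁵/mL and preincubated with compound for 1 h. Ovalbumin was then added (5 mg/mL final) for 16 h. Cells were washed three times with PBS, then DO10.10 T-cell hybridoma cells (2 × 10⁵/mL) were added. After 24 h, IL-2 was quantified by Luminex single-bead assay using two anti-IL-2 antibodies. IC50 is the mean of ≥2 independent experiments.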

Another data set addresses Procathepsin L (Homo sapiens, UniProt P07711). In words: Inhibition of human cathepsin-L using Z-Val-Val-Arg-AMC as substrate up to 20 mins by fluorescence assay. The method, boiled down:
as §4

Data set [12] can be described thus: Drug degradation in NMRI mouse plasma at 1000 ng/mL after 4 hrs. It is filed as ADME, cell-free. The settings on record: read-out: Drug degradation. In outline:
as §3

The nature of data set [13]: Plasma concentration in DO10.11 transgenic BALB/c mouse at 50 mg/kg, po administered 30 mins before ovalbumin challenge measured after 4 hrs. The format is ADME, organism-based. On the set-up: dose 50 mg/kg, route oral.
For data set [14], the system named is Mus musculus. In words: Reduction of ovalbumin-induced IL-2 production in DO10.11 transgenic BALB/c mouse at 50 mg/kg, po administered 30 mins before ovalbumin challenge measured after 4 hrs by luminex single-bead analysis. On the set-up: dose 50 mg/kg. The format is functional, organism-based. In outline:
as §1

The species named for a further data set is Homo sapiens. In words: Selectivity ratio of IC50 for human cathepsin-K to IC50 for human cathepsin-S.

Active and inactive are the calls of the source.

Sequence of Procathepsin L (P07711 whole entry): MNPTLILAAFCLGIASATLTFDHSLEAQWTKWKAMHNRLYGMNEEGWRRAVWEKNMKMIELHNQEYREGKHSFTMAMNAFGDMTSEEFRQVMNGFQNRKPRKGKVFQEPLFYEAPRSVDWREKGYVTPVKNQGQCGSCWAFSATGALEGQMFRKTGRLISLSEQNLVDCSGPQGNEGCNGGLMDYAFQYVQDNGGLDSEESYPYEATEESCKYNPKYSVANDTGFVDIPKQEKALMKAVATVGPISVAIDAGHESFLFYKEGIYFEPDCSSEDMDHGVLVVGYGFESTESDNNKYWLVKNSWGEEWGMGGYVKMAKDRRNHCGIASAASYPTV

With `CC(=O)N1C[C@H](S(=O)(=O)c2ccccc2Cl)C[C@H]1C(=O)NC1(C#N)CC1`, the Activity entry with Mus musculus [1] is “Dose-dependent effect”. Moreover, the median effective dose (ED50) (usually the dose at which the effect has come halfway, by size or by number of responders) in the data set with Mus musculus [1] turned out to be 5 mg/kg. Moreover, the AUC/dose was 309 ng·h/mL in the data set on Mus musculus [2] and 581 ng·h/mL in the data set on Mus musculus [9]. Further, in data set [3], the bioavailability (in general, dose-corrected exposure relative to a reference, in per cent) was found to be 53%. For the same compound, the remaining at 4 h, 1000 ng/mL in [4] was found to be 72%. In addition, the half-life (in general, the time needed for the level to fall by half in the phase considered) is 18 min in data set [5] and 30 min in data set [7]. Also, the Vd in data set [6] is 0.5 L/kg. For the same compound, the IC50 (commonly the concentration at which inhibition is half-maximal) was more than 25000 nM against Cathepsin K; 47600 nM against Cathepsin B; 2 nM against Cathepsin S [10]; 1 nM against Cathepsin S [11]; 19 nM in the data set with A20; 29700 nM on Procathepsin L. The clearance in [8] was 29 mL/min/kg. Also, in the data set with Plasma, the Stability entry is on record as “Stable”.

For `N#CC1(NC(=O)[C@@H]2C[C@@H](S(=O)(=O)c3ccccc3Cl)CN2C(=O)c2ccccc2)CC1`, in [12], the metabolised at 4 h, 1000 ng/mL was more than 90%. Besides, the IC50 was more than 25000 nM at Cathepsin K; 35200 nM on Cathepsin B; 1 nM on Cathepsin S [10]; 0.8 nM at Cathepsin S [11]; 15 nM with A20; 6800 nM against Procathepsin L.

`N#CC1(NC(=O)[C@@H]2C[C@@H](S(=O)(=O)c3ccccc3C(F)(F)F)CN2)CC1` showed a concentration at 4 h in [13] of 2050 ng/mL. Moreover, the AUC/dose in the data set on Mus musculus [2] was 7200 ng·h/mL; with Mus musculus [9] it was 10400 ng·h/mL. The same compound yielded a bioavailability in data set [3] of 69%. In addition, the remaining at 4 h, 1000 ng/mL in data set [4] was determined as 51%. Further, the half-life was 66 min in data set [5] and 54 min in data set [7]. Besides, the Vd in [6] was 0.13 L/kg. For the same compound, the half-maximal inhibitory concentration (IC50) against Cathepsin K is more than 25000 nM; on Cathepsin B, more than 25000 nM; against Cathepsin S [10], 6 nM; at Cathepsin S [11], 2 nM; with A20 it was 58 nM; against Procathepsin L, more than 25000 nM. In [8], the clearance worked out at 1.6 mL/min/kg. Moreover, in the data set on Plasma, the Stability entry is on record as “Stable”. For the same compound, the result in the data set with Mus musculus [14] was inactive.

For the compound `N#CCNC(=O)[C@@H]1C[C@@H](S(=O)(=O)c2ccccc2)C[C@H]1C(=O)N1CCOCC1`, the AUC/dose came to 77 ng·h/mL in the data set with Mus musculus [2] and 427 ng·h/mL in the data set with Mus musculus [9]. This compound registered a bioavailability in data set [3] of 18%. Besides, the remaining at 4 h, 1000 ng/mL in data set [4] worked out at 99%. In addition, the half-life in [5] was 18 min; in [7], 54 min. The Vd in data set [6] came out at 0.5 L/kg. Further, the IC50 came out at 15500 nM on Cathepsin K; 6200 nM at Cathepsin B; 1 nM on Cathepsin S [10]; 0.7 nM against Cathepsin S [11]; 23 nM in the data set with A20; 11700 nM against Procathepsin L. For the same compound, the clearance in [8] was found to be 39 mL/min/kg. Further, the Stability result with Plasma is “Stable”. Further, in the data set filed under Homo sapiens, the Ratio IC50 is more than 20000.

Take `N#CC1(NC(=O)[C@@H]2C[C@@H](S(=O)(=O)c3ccccc3Cl)CN2C(=O)C2CCCCC2)CC1`: the metabolised at 4 h, 1000 ng/mL in data set [12] is more than 90%. The half-maximal inhibitory concentration (IC50) against Cathepsin K is more than 25000 nM; against Cathepsin S [10], 0.2 nM; against Cathepsin S [11] it was 0.3 nM; in the data set with A20, 2 nM; against Procathepsin L, 8300 nM.
